≈ marks a conversion by molar mass, not a printed value. Calls of active or inactive are those of the source. No cut-off for these calls is given here.
Columns and labels:
[1] = system: Trichophyton mentagrophytes; assay: Antifungal activity against Trichophyton mentagrophytes; format: functional
[2] = species: Homo sapiens; assay: Antiproliferative activity against human SNU538 cells after 72 hrs by SRB assay; format: functional, cell-based
[3] = system: Candida albicans; assay: Antifungal activity against Candida albicans; format: functional
[4] = system: Salmonella enterica; assay: Antibacterial activity against Salmonella enterica; format: functional
[5] = system: Staphylococcus aureus; assay: Antibacterial activity against Staphylococcus aureus; format: functional
[6] = system: RAW264.7; assay: Cytotoxicity against LPS-induced mouse RAW264.7 cells assessed as reduction in cell viability up to 80 uM by MTT assay; format: cell-based
Procedure, shortened: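 Viability of mouse macrophages after co-exposure to LPS and compound, measured by MTT assay. This was run alongside the LPS-induced NO suppression assay to check for cytotoxicity.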

[7] = system: MDA-MB-231; assay: Antimigratory activity against human MDA-MB-231 cells at 20 uM after 48 hrs by wound healing assay relative to control; format: functional
Procedure, shortened: (§1)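 Wound healing (scratch) assay on MDA-MB-231 human breast cancer cells, compound at 20 and 40 μM, sunitinib as positive control. Migration was expressed relative to untreated control as mean ± SD (n = 3), with significance versus control.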

[8] = system: Escherichia coli; assay: Antibacterial activity against Escherichia coli; format: functional
[9] = system: MDA-MB-231; assay: Antiinvasive activity against human MDA-MB-231 cells at 40 uM after 48 hrs by crystal violet staining based microscopic method relative to control; format: functional
Procedure, shortened: (§2)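 Cell invasion assay with MDA-MB-231 human breast cancer cells exposed to 20 or 40 μM compound, sunitinib as positive control. Invasion decrease is relative to untreated control, given as mean ± SD of n = 3, with significance versus control.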

[10] = system: Enterococcus faecium; assay: Antibacterial activity against Enterococcus faecium; format: functional
[11] = system: SK-HEP1; assay: Antiproliferative activity against human SKHEP1 cells after 72 hrs by SRB assay; format: functional, cell-based
[12] = system: RAW264.7; assay: Antiinflammatory activity in mouse RAW264.7 cells assessed as inhibition of LPS-induced nitric oxide production preincubated for 1 hr followed by LPS addition and measured on next day by Griess reagent based assay; format: functional, cell-based
Procedure, shortened: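 Mouse macrophages treated with compound, then stimulated with LPS to induce nitric oxide production (iNOS assay). NO suppression was read against LPS-only cells and expressed as IC50. 2-Amino-5,6-dihydro-6-methyl-4H-1,3-thiazine (AMT) was the positive control.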

[13] = system: A549; assay: Antiproliferative activity against human A549 cells after 72 hrs by SRB assay; format: functional, cell-based
[14] = system: Aspergillus fumigatus; assay: Antifungal activity against Aspergillus fumigatus; format: functional
[15] = system: HCT-116; assay: Antiproliferative activity against human HCT116 cells after 72 hrs by SRB assay; format: functional, cell-based
[16] = system: MDA-MB-231; assay: Antiproliferative activity against human MDA-MB-231 cells after 72 hrs by SRB assay; format: functional, cell-based
[17] = system: MDA-MB-231; assay: Antiinvasive activity against human MDA-MB-231 cells at 20 uM after 48 hrs by crystal violet staining based microscopic method relative to control; format: functional; procedure, shortened: as §2
[18] = system: MDA-MB-231; assay: Antimigratory activity against human MDA-MB-231 cells at 40 uM after 48 hrs by wound healing assay relative to control; format: functional; procedure, shortened: as §1
[19] = system: Enterococcus faecalis; assay: Antibacterial activity against Enterococcus faecalis; format: functional
[20] = system: Klebsiella pneumoniae; assay: Antibacterial activity against Klebsiella pneumoniae; format: functional
[21] = system: MCF-10A; assay: Antiproliferative activity against human MCF10A cells after 72 hrs by SRB assay; format: cell-based
[22] = system: Trichophyton rubrum; assay: Antifungal activity against Trichophyton rubrum; format: functional
[23] = system: MDA-MB-231; assay: Antimigratory activity against human MDA-MB-231 cells after 48 hrs by wound healing assay; format: functional, cell-based; procedure, shortened: as §1

MIC [1] [µM]	MIC [3] [µM]	MIC [4] [µM]	MIC [5] [µM]	MIC [8] [µM]	MIC [10] [µM]	IC50 [12] [µM]	MIC [14] [µM]	MIC [19] [µM]	MIC [20] [µM]	SMILES	Activity [2]	Activity [6]	Activity [7]	Activity [9]	Activity [11]	Activity [13]	Activity [15]	Activity [16]	Activity [17]	Activity [18]	also measured
> 128	> 128	64 (≈ 20.4 µg/mL)	64 (≈ 20.4 µg/mL)	64 (≈ 20.4 µg/mL)	64 (≈ 20.4 µg/mL)	83	> 128	64 (≈ 20.4 µg/mL)	64 (≈ 20.4 µg/mL)	CCCCCC[C@H]1CN(O)[C@H]2C=C/C(=C\C=C\C(=O)O)[C@]23O[C@H]13	inactive	Non-Toxic	inactive	inactive	inactive	inactive	inactive	inactive	inactive	inactive	Activity [21]: Non-Toxic; MIC [22]: > 128 µM
> 128	> 128	64 (≈ 19.4 µg/mL)	64 (≈ 19.4 µg/mL)	64 (≈ 19.4 µg/mL)	64 (≈ 19.4 µg/mL)	16.9	> 128	64 (≈ 19.4 µg/mL)	64 (≈ 19.4 µg/mL)	CCCCCC[C@H]1CN[C@H]2C=C/C(=C\C=C\C(=O)O)[C@]23O[C@H]13	inactive	Non-Toxic	50%	36%	inactive	inactive	inactive	inactive	20%	73%	Activity [23]: Dose-dependent effect; Activity [21]: Non-Toxic; MIC [22]: > 128 µM

— ChEMBL document CHEMBL4400583, “Camporidines A and B: Antimetastatic and Anti-inflammatory Polyketide Alkaloids from a Gut Bacterium of Camponotus kiusiuensis” (J Nat Prod, 2019)
